Screening data as filed in PubChem BioAssay.
This is a sample that favours compounds with a hit; in the whole collection about 1.9% have one here.
SR-BI DiI-HDL act = activators of SR-BI mediated HDL lipid uptake | CHO ldlA[mSR-BI] cells, DiI-HDL uptake fluorescence, 3 h; 100 = double the neutral-control signal | activation, % at 12.5 µM | 320,000 compounds, 0.096% hits | AID 504775;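 active = mean replicate activation of at least 60% and every replicate at or above 60%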;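 also: 0% = median plate neutral-control signal and 100% = twice that signal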
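material = CHO ldlA[mSR-BI] cells | medium = Ham's F12 with 0.5% BSA, HEPES 25 mM, pH 7.4 | reagent = fluorescent DiI-HDL, 10 µg/mL final | compound dosing = single-point compound dose | incubation = 3 h, 37 °C | measured by = bottom-read fluorescence, 550/595 nm | measure = HDL uptake via cellular fluorescence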
Rin1-Abl PPI inh = human Rin1-Abl interaction inhibition; TR-FRET Rin1/Abl binding, biochemical; inhibition, % at 7.35 µM; 360,000 compounds, 0.4% hits; in the data active = inhibition above about 5%, passing the limit was not always enough
Target sequence (P00519 whole entry, looked up): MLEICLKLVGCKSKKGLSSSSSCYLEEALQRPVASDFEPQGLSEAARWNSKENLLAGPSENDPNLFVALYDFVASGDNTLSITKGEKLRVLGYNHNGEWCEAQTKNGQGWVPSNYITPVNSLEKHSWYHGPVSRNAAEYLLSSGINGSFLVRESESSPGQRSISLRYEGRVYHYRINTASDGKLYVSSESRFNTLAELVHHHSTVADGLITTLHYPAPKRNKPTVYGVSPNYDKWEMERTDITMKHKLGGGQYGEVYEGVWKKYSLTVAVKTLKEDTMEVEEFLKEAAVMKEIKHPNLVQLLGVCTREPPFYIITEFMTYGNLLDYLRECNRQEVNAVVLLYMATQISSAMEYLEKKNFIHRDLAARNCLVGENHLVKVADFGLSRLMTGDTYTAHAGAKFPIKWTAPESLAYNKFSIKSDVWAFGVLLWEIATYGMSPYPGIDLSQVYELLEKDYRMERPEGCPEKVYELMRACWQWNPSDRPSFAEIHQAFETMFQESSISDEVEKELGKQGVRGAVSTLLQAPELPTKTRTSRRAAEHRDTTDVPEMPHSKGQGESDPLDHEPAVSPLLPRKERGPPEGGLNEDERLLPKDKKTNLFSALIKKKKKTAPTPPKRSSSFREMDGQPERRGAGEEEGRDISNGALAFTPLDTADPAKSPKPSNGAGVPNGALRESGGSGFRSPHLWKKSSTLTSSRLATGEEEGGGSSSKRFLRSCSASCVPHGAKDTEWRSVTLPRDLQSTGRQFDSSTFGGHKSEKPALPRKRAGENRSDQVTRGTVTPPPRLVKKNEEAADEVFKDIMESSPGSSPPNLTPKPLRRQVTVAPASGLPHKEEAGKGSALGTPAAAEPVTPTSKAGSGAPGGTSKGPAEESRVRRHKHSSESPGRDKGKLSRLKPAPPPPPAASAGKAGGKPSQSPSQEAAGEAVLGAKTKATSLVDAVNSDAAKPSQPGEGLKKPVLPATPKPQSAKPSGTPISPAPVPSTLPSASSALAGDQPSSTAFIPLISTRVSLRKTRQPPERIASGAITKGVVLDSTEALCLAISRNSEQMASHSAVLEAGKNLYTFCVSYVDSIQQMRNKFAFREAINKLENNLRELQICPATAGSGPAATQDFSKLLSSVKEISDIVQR
Target sequence (Q13671 whole entry, looked up): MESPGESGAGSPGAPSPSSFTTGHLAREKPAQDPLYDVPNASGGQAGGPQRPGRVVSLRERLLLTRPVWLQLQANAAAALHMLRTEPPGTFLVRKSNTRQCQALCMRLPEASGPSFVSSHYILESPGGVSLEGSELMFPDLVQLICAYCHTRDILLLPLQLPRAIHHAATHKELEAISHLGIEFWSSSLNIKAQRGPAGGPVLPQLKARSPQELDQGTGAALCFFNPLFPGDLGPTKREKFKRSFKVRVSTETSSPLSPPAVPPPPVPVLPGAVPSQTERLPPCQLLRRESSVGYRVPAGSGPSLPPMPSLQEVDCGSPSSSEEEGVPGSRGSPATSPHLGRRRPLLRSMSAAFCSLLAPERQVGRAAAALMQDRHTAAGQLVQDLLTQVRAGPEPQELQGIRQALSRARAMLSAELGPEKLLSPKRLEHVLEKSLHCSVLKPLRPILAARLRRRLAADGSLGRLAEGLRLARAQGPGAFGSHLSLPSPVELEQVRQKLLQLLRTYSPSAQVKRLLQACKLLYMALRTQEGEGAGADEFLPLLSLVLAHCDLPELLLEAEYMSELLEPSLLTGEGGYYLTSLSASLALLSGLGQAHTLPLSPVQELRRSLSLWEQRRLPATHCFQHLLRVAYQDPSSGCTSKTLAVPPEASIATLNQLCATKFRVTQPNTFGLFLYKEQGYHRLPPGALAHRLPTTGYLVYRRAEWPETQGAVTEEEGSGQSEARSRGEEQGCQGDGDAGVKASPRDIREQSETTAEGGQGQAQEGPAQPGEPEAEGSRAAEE
GRK2 aptamer HTS = human GRK2 inhibition via aptamer displacement. 330,000 compounds, 0.59% hits. P25098. AID 488847. inhibition of aptamer binding, % at 10 µM. bead flow cytometry, FAM-aptamer displacement from GRK2;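 active = inhibition of aptamer binding above 40%, roughly 3 SD of noise, on plates passing a quality check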;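 also: median bead fluorescence of bound FAM aptamer so fluorescent compounds give negative values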
SR-BI DiI inh = mouse SR-BI HDL lipid transfer inhibition | 320,000 compounds, 0.96% hits | ldlA[mSR-BI] CHO cells, DiI-HDL uptake fluorescence, 3 h | Q61009 | AID 488896 | inhibition, % at 12.5 µM;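 active = mean replicate inhibition of at least 70% and a set share of replicates each scoring 70 or more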;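 also: 0% = median of neutral control wells and 100% = median of positive control wells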
GRK2 CP1 = human GRK2 inhibition confirmation, cherry pick 1 | bead-bound GRK2, FAM-aptamer displacement, flow cytometry | shares compounds with GRK2 aptamer HTS | AID 504451 | 2,000 compounds, 4% hits | aptamer displacement, % at 10 µM;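 active = aptamer displacement above 40%, near three times the noise of non-fluorescent compounds, on plates passing quality checks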;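 also: negative values mostly reflect intrinsic compound fluorescence rather than true enhancement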
Aptamer quench SP = quenches fluorescent RNA aptamer, GRK2 hit artifact | 2,000 tested, under 10 active | shares compounds with GRK2 aptamer HTS | Carboxyfluorescein RNA aptamer on beads, flow cytometry quenching; stronger effect = lower value | fluorescence response (% of DMSO), % at 10 µM | AID 504580;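 active = compounds that quench the bead-bound fluorescent RNA probe, cutting fluorescence to under half of the solvent control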;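 also: counterscreen run without GRK2 so only probe quenching by compound is measured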
GRK2 CP2 = human GRK2 inhibition confirmation, cherry pick 2; bead-bound GRK2, FAM-aptamer displacement, flow cytometry; 360 tested, under 10 active; inhibition of aptamer binding, % at 10 µM; shares compounds with GRK2 aptamer HTS; AID 504782;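 active = inhibition of aptamer binding above 40%, about triple the noise seen with nonglowing compounds, on plates passing quality control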;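 also: negative values mostly come from compounds that fluoresce themselves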
FAM quench SP = counter-screen for GRK2 binding hits: quenchers of fluorescent RNA aptamer; shares compounds with GRK2 aptamer HTS; carboxyfluorescein RNA aptamer beads, flow cytometry quenching; stronger effect = lower value; fluorescence response vs DMSO, % at 10 µM; 360 tested, under 10 active; AID 588494;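 active = response vs DMSO under 50%, meaning signal dropped by over half, treated as fluorescence quencher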;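 also: labelled aptamer on streptavidin beads without GRK2 as a quench counter-screen; 100% = bead fluorescence of DMSO wells and lower means quenching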
Numbers without * were called inactive; nt = no result given.

SMILES	SR-BI DiI-HDL act	Rin1-Abl PPI inh	GRK2 aptamer HTS	SR-BI DiI inh	GRK2 CP1	Aptamer quench SP	others
O=C(Cn1nc(-c2ccccc2)ccc1=O)Nc1ccc(N2CCN(C(=O)c3ccccc3)CC2)cc1	-11	0	1	11	nt	nt
O=C(Nc1ccccc1-c1nnn(CC(=O)N2CCc3ccccc3C2)n1)C1CCC1	-55	-1	2	55	nt	nt
C/C(CCC12CC3CC(CC(C3)C1)C2)=N\NC(N)=S	-63	0	0	63	nt	nt
Cc1ccc(CNC(=O)c2ccc(N3CCc4ccccc43)c([N+](=O)[O-])c2)cc1	-31	-3	3	31	0	98
COc1cc2nc(-c3cccs3)oc(=O)c2cc1OC	-44	-3	74*	44	-1	100
CCOc1ccccc1C1C(C#N)=C(N)Oc2cc(N)ccc21 (stereo not drawn)	-10	-1	97*	10	-2	103
COc1ccc(CCNC(=O)CC(C)(C)CC2=NS(=O)(=O)c3ccccc3N2)cc1OC	19	4	0	-19	nt	nt
Cc1oc(-c2cccc(Cl)c2)nc1CS(=O)(=O)CC(=O)NC1CCCC1	-2	4	67*	2	-2	96
NS(=O)(=O)c1ccc(NC(=O)CN2CCN(S(=O)(=O)/C=C/c3ccccc3)CC2)cc1	-1	0	54*	1	6	101
O=c1[nH]n(-c2ccc(F)cc2)c2ncccc12	10	-3	53*	-10	1	104
CCc1ccc(NC(=O)CNC(=O)c2nn(-c3ccc(OC)cc3)c(=O)c3ccccc23)cc1	-6	0	3	6	nt	nt
O=[N+]([O-])c1cccnc1N1CCN(c2ccccc2F)CC1	-13	-5	46*	13	-3	100
COC(=O)c1sccc1-n1cc2c(c1-c1ccccc1)c(=O)n(C)c(=O)n2C	nt	0	nt	nt	nt	nt
NC(=O)CSc1nnc(-c2ccc(S(=O)(=O)N3CCCC3)cc2)o1	18	2	45*	-18	-1	81
CN(Cc1ccc(F)cc1)C(=O)c1cccc(S(=O)(=O)NCc2ccccc2)c1	14	2	1	-14	nt	nt
O=C(NC(=S)NCc1cccnc1)c1ccccc1	8	-1	100*	-8	nt	nt	GRK2 CP2=-35;FAM quench SP=101
C=CCn1c(SCCOc2ccccc2)nnc1C(C)NC(=O)c1ccccc1 (stereo not drawn)	-22	1	0	22	nt	nt
NC(=O)C[C@H](N)c1cn([C@@H](CC(N)=O)C(=O)N2CCNCC2)nn1	4	-1	49*	-4	1	101
COc1cccc(C(=O)N(C)Cc2c(C)nn(C3CCS(=O)(=O)C3)c2C)c1 (stereo not drawn)	4	0	0	-4	nt	nt
Cc1ccc(-c2noc(C3CCCN(C(=O)c4cccc(F)c4)C3)n2)cc1 (stereo not drawn)	-1	0	100*	1	0	103
COc1ccc([C@H]2CC(=O)C=C(c3ccccc3Oc3ccccc3)C2)cc1	-28	1	60*	28	-2	95
COc1ccccc1C(=O)OCCc1ccccc1	-2	1	nt	2	nt	nt
COc1ccccc1CNC(=O)c1cccc(NC(=O)c2ccccc2)c1	-62	2	1	62	-2	95
Cc1cccc(C(=O)N2CCN(c3ccccn3)CC2)c1	nt	3	75*	nt	0	95
O=C(Oc1c(-c2ccccc2)oc2ccccc2c1=O)c1ccccc1	-3	-2	0	3	nt	nt
CCc1nc2ccc(C(=O)NCCCn3ccnc3)cn2c1N(CC)CCOC	nt	0	nt	nt	nt	nt
O=C(O)c1cc(-c2ccc3c(c2)OCCO3)n[nH]1	9	3	1	-9	nt	nt
